Laboratory results published in PMC3863768 (Journal of medicinal chemistry, 2012).
Changes are numbered by the printed parent chain.

What was measured:
PfNMT = molecular target: T1, PfNMT (Plasmodium falciparum, UniProt Q9U419); experiment: NMT enzyme inhibition assay; assay type: biochemical, P. falciparum; details: for lower inhibition vs. 4: shorter or longer spacers than the methylene ester; for lower inhibition vs. 4 / activity drop vs. 4: compared with compound 4
T1 sequence (Q9U419 1-410): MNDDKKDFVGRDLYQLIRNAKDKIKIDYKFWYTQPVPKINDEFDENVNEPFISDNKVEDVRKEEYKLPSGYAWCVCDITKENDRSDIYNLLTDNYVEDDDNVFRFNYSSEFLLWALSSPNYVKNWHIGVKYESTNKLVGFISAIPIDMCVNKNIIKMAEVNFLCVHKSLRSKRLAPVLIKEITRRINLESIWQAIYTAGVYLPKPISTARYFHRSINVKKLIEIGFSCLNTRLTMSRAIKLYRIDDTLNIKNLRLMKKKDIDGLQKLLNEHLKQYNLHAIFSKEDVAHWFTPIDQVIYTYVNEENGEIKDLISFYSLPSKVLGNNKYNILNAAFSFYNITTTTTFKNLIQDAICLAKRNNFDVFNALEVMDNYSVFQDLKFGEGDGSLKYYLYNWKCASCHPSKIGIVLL
Method in brief: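 Stopped with streptavidin PVT beads in pH 4 stop solution; scintillation counted. No-inhibitor wells set 100%, no-enzyme wells 0%. Test compound 500 μM to 2 nM, in duplicate. IC50 by nonlinear regression, averaged from two independent curves.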

HsNMT1 = molecular target: T2, HsNMT1 (Homo sapiens, UniProt P30419); experiment: NMT enzyme inhibition assay; assay type: biochemical
T2 sequence (P30419 109-496 limits assumed): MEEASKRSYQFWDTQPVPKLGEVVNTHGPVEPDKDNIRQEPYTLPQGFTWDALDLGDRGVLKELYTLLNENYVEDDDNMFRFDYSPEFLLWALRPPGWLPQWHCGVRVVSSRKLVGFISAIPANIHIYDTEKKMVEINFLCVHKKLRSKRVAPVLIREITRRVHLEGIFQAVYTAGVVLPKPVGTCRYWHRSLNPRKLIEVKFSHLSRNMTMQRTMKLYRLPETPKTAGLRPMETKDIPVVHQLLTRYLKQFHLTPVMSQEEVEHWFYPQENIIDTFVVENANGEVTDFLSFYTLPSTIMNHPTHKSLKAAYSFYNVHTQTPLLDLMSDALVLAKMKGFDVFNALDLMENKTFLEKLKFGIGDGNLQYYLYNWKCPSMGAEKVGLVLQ

P. falciparum, 3D7 line = experiment: P. falciparum inhibition assay; assay type: cell-based; details: synchronized P. falciparum trophozoites (3D7 line)
Method in brief: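 Synchronous late-trophozoite cultures (1% parasitemia, 2% hematocrit) with test compound in 0.5% DMSO, 48 h at 37 °C. Aliquots stained with hydroethidine (1:200 dilution of 10 mg/mL stock in PBS), 20 min at 37 °C; 50,000 cells counted by flow cytometry. Untreated parasites and uninfected RBCs are the controls; % inhibition computed.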

HsNMT1 Y296A = molecular target: T3, HsNMT1 Y296A (Homo sapiens, UniProt P30419, Y296A); experiment: NMT enzyme inhibition assay; assay type: biochemical; details: HsNMT1 Y296A vs wild type
T3 sequence (P30419 109-496 Y296A limits assumed): T2 sequence (P30419 109-496 limits assumed) with Y188A

Compound: Cc1c(C(=O)Oc2ccccc2)oc2cccc(OC3CCNCC3)c12 [Compound 3, Phenyl 3-methyl-4-(piperidin-4-yloxy)-1-benzofuran-2-carboxylate]
- lower inhibition vs. 4 (PfNMT): 10- to 100 fold

Compound: Cc1c(-c2nc(Cc3ccccc3)no2)oc2cccc(OC3CCNCC3)c12 [Compound 25]
- PfNMT inhibition (in words) (PfNMT): promising potency

Compound: CCOC(=O)c1oc2cccc(OCCCNCc3cccnc3)c2c1C [Compound 1, reference compound]
- PfNMT inhibition (in words) (PfNMT): moderate inhibition
- selectivity over human NMT1 (in words) (HsNMT1): promising selectivity

Compound: Cc1c(C(=O)NC2CCCCC2)oc2cccc(OC3CCNCC3)c12 [Compound 10]
- IC50 (PfNMT): > 100 µM

Compound: Cc1c(C(=O)/C=C/c2ccccc2)oc2cccc(OC3CCNCC3)c12 [Compound 23, (2E)-1-[3-Methyl-4-(piperidin-4-yloxy)-1-benzofuran-2-yl]-3-phenylprop-2-en-1-one]
- improvement in affinity vs. 22 (PfNMT; PfNMT inhibition, compared with compound 22): 3 fold

Compound: Cc1c(C(=O)OCCCc2ccccc2)oc2cccc(OC3CCNCC3)c12 [Compound 8]
- lower inhibition vs. 4 (PfNMT): 10- to 100 fold

Compound: Cc1c(CCc2ccccc2)oc2cccc(OC3CCNCC3)c12 [Compound 18, 4-{[3-Methyl-2-(2-phenylethyl)-1-benzofuran-4-yl]oxy}piperidine]
- PfNMT inhibition (in words) (PfNMT): does not confer inhibitory activity

Compound: O=S(=O)(Cc1ccccc1)c1cc2c(OC3CCNCC3)cccc2o1 [Compound 24, 4-{[2-(Phenylmethane)sulfonyl-1-benzofuran-4-yl]oxy}piperidine]
- PfNMT inhibition (in words) (PfNMT): dramatic loss of activity

Compound: Cc1c(C(=O)OCCc2ccccc2)oc2cccc(OC3CCNCC3)c12 [Compound 7]
- lower inhibition vs. 4 (PfNMT): 10- to 100 fold

Compound: Cc1c(C(=O)CCc2ccccc2)oc2cccc(OC3CCNCC3)c12 [Compound 22]
- activity drop vs. 4 (PfNMT; PfNMT inhibition): 40 fold

Compound: Cc1c(COCc2ccccc2)oc2cccc(OC3CCNCC3)c12 [Compound 21, 4-({2-[(Benzyloxy)methyl]-3-methyl-1-benzofuran-4-yl}oxy)-piperidine]
- activity drop vs. 4 (PfNMT; PfNMT inhibition): 40 fold

Compound: Cc1c(C(=O)NC(C)C)oc2cccc(OC3CCNCC3)c12 [Compound 9, N-isopropyl-3-methyl-4-(piperidin-4-yloxy)benzofuran-2-carboxamide]
- IC50 (PfNMT): > 200 µM

Compound: CCOC(=O)c1oc2cccc(OC3CCNCC3)c2c1C [Compound 2, Ethyl 3-methyl-4-(piperidin-4-yloxy) benzofuran-2-carboxylate]
- activity improvement over 1 (PfNMT; PfNMT inhibition, compared with compound 1): 3 fold
- selectivity over human NMT1 (in words) (HsNMT1): good human selectivity

Compound: Cc1c(C(=O)OCc2ccccc2)oc2cccc(OC3CCNCC3)c12 [Compound 4]
- anti-plasmodial effect in vitro (in words) (P. falciparum, 3D7 line): highest anti-parasitic activity

Compound: COc1cccc(COC(=O)c2oc3cccc(OC4CCNCC4)c3c2C)c1 [Compound 26]
- PfNMT inhibition (in words) (PfNMT): comparable potency to the parent compound 4
- HsNMT1 inhibition (in words) (HsNMT1): weak inhibition
- increase in affinity on mutation of the human NMT (HsNMT1 Y296A): four- to five-fold
